HIF activator: HIF pathway transcriptional activators, primary screen, cell-based, U2OS HRE-luciferase, luminescence; U2OS HRE-luciferase reporter; normalized: DMSO 0%, desferrioxamine 100%; activation, % at 7.5 µM (by protocol); 300,000 compounds, 0.32% hits; AID 1910, 2009;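 active means mean activation of at least 10% of the iron chelator positive control signal, with at least half of replicates also reaching 10%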
DNA FID counter: compounds displacing fluorescent DNA intercalator, primary screen, artefact control for HCV NS3 helicase inhibitor project, biochemical, FID fluorescence. inhibition, % at 7.9 µM. DNA fluorescent intercalator displacement. 290,000 compounds, 0.17% hits; in the data active means inhibition above about 37%;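 further: 0% = vehicle and 100% = reference compound; higher means more ethidium bromide displaced from hairpin DNA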
HCV NS3 hel inh: inhibitors of HCV NS3 helicase, primary screen, biochemical, Cy5 molecular beacon fluorescence; Hepatitis C virus NS3 helicase; NS3 helicase DNA unwinding; inhibition, % at 10.9 µM; 290,000 compounds, 0.56% hits;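 active means inhibition above the mean of all tested compounds plus 3 SD, set per campaign, cut at about 35% in these data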;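 further: 0% = DMSO wells and 100% = thioflavine S control wells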
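System: NS3 helicase fragment of HCV / Schedule: 1 h at 25 °C / Control set: DMSO alone as 0% and 110 µM thioflavine S as 100% / Reagent: Cy5/quencher beacon DNA duplex and ATP to start / Technique: Cy5 fluorescence / Replication: singlicate / Evaluation: % inhibition of end-to-start signal ratio versus controls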
PP5 inh: PP5 phosphatase inhibitors, primary screen, biochemical, fluorescence; Serine/threonine-protein phosphatase 5 (Homo sapiens), P53041; purified PP5c, OMFP substrate fluorescence; inhibition, % at 6.7 µM; 320,000 compounds, 0.18% hits;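 active means inhibition above the campaign's mean inhibition across all tested compounds plus 3 SD, cut at about 9.5% in these data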;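 further: 0% = DMSO only and 100% = 100 µM cantharidin control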
Target sequence (P53041 whole entry, looked up): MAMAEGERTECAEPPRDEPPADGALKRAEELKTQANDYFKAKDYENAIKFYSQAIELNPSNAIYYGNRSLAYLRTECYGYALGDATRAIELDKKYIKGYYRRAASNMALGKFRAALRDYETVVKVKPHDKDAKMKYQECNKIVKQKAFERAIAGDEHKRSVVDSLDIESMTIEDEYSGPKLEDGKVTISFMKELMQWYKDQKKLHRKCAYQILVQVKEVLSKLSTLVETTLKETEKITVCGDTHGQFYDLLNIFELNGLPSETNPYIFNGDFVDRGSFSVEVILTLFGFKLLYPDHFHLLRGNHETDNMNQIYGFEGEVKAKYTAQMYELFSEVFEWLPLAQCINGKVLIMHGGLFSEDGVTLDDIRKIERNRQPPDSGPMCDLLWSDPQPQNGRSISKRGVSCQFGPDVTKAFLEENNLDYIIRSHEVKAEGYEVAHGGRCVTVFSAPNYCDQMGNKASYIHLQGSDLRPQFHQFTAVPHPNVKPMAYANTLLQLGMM
PP1 counter: PP1-alpha phosphatase inhibitors, primary screen, counter-screen for PP5 inhibitor project, biochemical, fluorescence, OMFP substrate, single point; Serine/threonine-protein phosphatase PP1-alpha catalytic subunit (Homo sapiens), P62136; purified PP1alpha; inhibition, % at 6.7 µM; 320,000 compounds, 0.9% hits;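 active means inhibition above the mean inhibition of all tested compounds plus 3 SD, computed separately for each screening campaign, cut at about 15% in these data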
PP1 confirm: PP1 phosphatase inhibitors, confirmation, biochemical, fluorescence, OMFP substrate, triplicate. shares compounds with PP1 counter. purified PP1alpha. inhibition, % at 6.7 µM. 1,900 compounds, 52% hits. AID 2358, 2010;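 active means mean PP1 inhibition above a set limit taken from the earlier primary screen, cut at about 15% in these data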
PP5 counter: PP5 phosphatase inhibition by PP1 hits, confirmation, counter-screen for PP1 inhibitor project, biochemical, fluorescence, triplicate | 1,900 compounds, 4% hits | inhibition, % at 6.7 µM | shares compounds with PP1 counter | AID 2360, 2010 | purified PP5c, OMFP fluorescence;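 active means mean PP5 inhibition over triplicate wells above about 9.5% taken from the earlier PP1 screen, limit read from the data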
Numbers without * were called inactive; ? = inconclusive; · = no result shown. Hits are enriched below; roughly 1.9% of the tested compounds scored in any of these assays.

SMILES | HIF activator | DNA FID counter | HCV NS3 hel inh | PP5 inh | PP1 counter | PP1 confirm | PP5 counter
O=C(NCc1ccco1)/C(=C/c1ccccc1F)NC(=O)c1ccccc1 | 0 | 1 | 5 | 1 | -2 | · | ·
O=C(O)CCN1C(=O)C(=C2CCCCCC2)SC1=S | -1 | -21 | 11 | 4 | -2 | · | ·
O=c1c(-c2c(O)cc(O)c3c(=O)cc(-c4ccc(O)cc4)oc23)c(-c2ccc(O)cc2)oc2cc(O)cc(O)c12 | · | · | · | 3 | 32* | 16* | -2
COc1cc(F)ccc1S(=O)(=O)N1CCN(c2ccccc2)CC1 | 1 | -20 | -1 | 0 | -71 | -2 | -4
Cc1cc(/C=N/NC(N)=S)c(C)n1-c1cccc(Cl)c1 | 0 | -7 | -2 | 0 | 60* | 1 | 1
COC(=O)CCC(=O)OC1(C)C(=O)C2=CN(c3ccccc3)C(c3ccc(OC)cc3)=CC2=C(Br)C1=O (stereo not given) | 1 | · | · | 2 | 22* | 12 | 25*
CCCCCCCCC(=O)N/N=C/c1ccccn1 | 0 | -21 | 6 | 3 | -1 | · | ·
Cc1ccccc1-n1nc(C(=O)O)cc1-c1ccccc1 | 0 | -26 | 11 | 4 | 36* | 33* | -5
CCOC(=O)N1CCN(S(=O)(=O)c2ccc(C(=O)NNc3nc4c(C)cc(C)cc4s3)cc2)CC1 | ? | -20 | -2 | 6 | 31* | 19* | -2
CC(C)C(=O)Nc1ccccc1-c1nc2ccccc2[nH]c1=O | 0 | -6 | -18 | 2 | -3 | · | ·
CCN(CC)c1ccc(/C=N/N2C(C)CCCC2C)c(O)c1 (stereo not given) | 0 | -8 | -3 | 2 | -5 | · | ·
CCOC(=O)c1sc(NC(=O)CSc2n[nH]c(-c3ccncc3)n2)c(C#N)c1C | -2 | -4 | 5 | 2 | 3 | · | ·
O=C(O)c1cc(-c2ccc(N3CCOCC3)cc2)nn1-c1ccc(F)cc1 | 0 | -21 | 14 | 2 | 42* | 31* | -4
Oc1c(Br)cc(Br)cc1/C=N/n1c(-c2ccccc2)n[nH]c1=S | 0 | -1 | 28 | -1 | 0 | · | ·
CCn1c(=O)c(C(=O)NNC(=O)c2ccccc2Cl)c(O)c2ccccc21 | 0 | -28 | 4 | 1 | 19* | 14 | -2
O=C(Cn1ccc([N+](=O)[O-])n1)NCC1CCCO1 (stereo not given) | 0 | -2 | -10 | · | · | · | ·
COc1ccc(NC(=O)CN2C(=O)NC(C)(c3ccccc3)C2=O)cc1Cl (stereo not given) | 0 | -4 | 6 | 1 | -88 | 1 | 2
COc1ccc(-c2noc(N3CCC(C(=O)NC(C)c4ccccc4)CC3)n2)cc1 (stereo not given) | 0 | -47 | 2 | -2 | -4 | · | ·
C#CCOCCOCCOCCNc1nc(N2CCN(C(=O)CCCCCCCCCCNC(=O)[C@H]([C@@H](C)CC)n3cc(CCCCN=C(N)N)nn3)CC2)nc(N2CCN(C(=O)CCCCCCCCCCNC(=O)[C@H](CO)n3cc(CCCCCN)nn3)CC2)n1 | · | · | · | 12* | 73* | 45* | 2
Cc1cc(C)c(C(=O)COC(=O)C2CCN(c3ccc(C(F)(F)F)cn3)CC2)c(C)c1 | · | · | · | 3 | -1 | · | ·
COc1ccc(-c2ccc(CCC(=O)O)n2Cc2ccco2)cc1 | 0 | -22 | 18 | 1 | -3 | · | ·
COC(=O)c1sc(NC(=O)CSc2n[nH]c(N)n2)c(C(=O)OC)c1C | 0 | -6 | -6 | 0 | -7 | · | ·
O=C(C[n+]1cc(-c2ccc(Cl)cc2)n2c1CCC2)Nc1nc(-c2ccc(F)cc2)cs1 | 0 | 19 | -118 | 4 | 21* | -8 | 1
COc1ccc(/C=C2\SC(=O)N(CC(=O)NNC(=O)c3ccccc3O)C2=O)cc1 | -1 | -5 | 7 | 1 | 18* | 23* | -5
Cc1[nH]n2c(=O)cc(-c3ccc([N+](=O)[O-])cc3)nc2c1-c1ccccc1 | -1 | -22 | 6 | 1 | 45* | 35* | 2
CCOC(=O)N1CCN(S(=O)(=O)c2ccc(C(=O)NNc3nc4c(C)cccc4s3)cc2)CC1 | 0 | -20 | -2 | 5 | 5 | · | ·

Compound activity (PubChem)
